# ChEMBL document CHEMBL3286298 (Eur J Med Chem, 2014)
# Legend:
# Brain [1] = assay: Drug uptake in Kunming mouse brain […] iv ibuprofen administered as single dose by HPLC analysis relative to ibuprofen; type: ADME, organism-based; details: in vivo
# Brain [2] = assay: Drug uptake in Kunming mouse brain assessed as concentration efficiency […] iv ibuprofen administered as single dose by HPLC analysis relative to ibuprofen; type: ADME, organism-based; details: in vivo
# [3] = Chemical stability of compound in phosphate buffer assessed as first order rate constant of disappearance of drug at pH 2.21 by HPLC analysis; type: physicochemical
# Procedure, shortened: (§1)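 Methanol solution of compound mixed into 4 ml phosphate buffer (pH 2.21, 5.86, 7.33 or 7.88), held at 37 °C; samples taken at 0, 1, 3, 6, 12, 24 h and analysed by reverse-phase HPLC (methanol/water 70:30, pH 2.86, UV 219 nm). Pseudo-first-order Kdisapp from linear regression of ln peak area against time in hours; t1/2 derived from it.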
# [4] = Chemical stability of compound in phosphate buffer assessed as first order rate constant of disappearance of drug at pH 5.86 by HPLC analysis; type: physicochemical; procedure, shortened: as §1
# [5] = Chemical stability of compound in phosphate buffer assessed as first order rate constant of disappearance of drug at pH 7.33 by HPLC analysis; type: physicochemical; procedure, shortened: as §1
# [6] = Chemical stability of compound in phosphate buffer assessed as first order rate constant of disappearance of drug at pH 7.88 by HPLC analysis; type: physicochemical; procedure, shortened: as §1
# [7] = Chemical stability of compound in phosphate buffer assessed as half life at pH 2.21 by HPLC analysis; type: physicochemical; procedure, shortened: as §1
# [8] = Chemical stability of compound in phosphate buffer assessed as half life at pH 5.86 by HPLC analysis; type: physicochemical; procedure, shortened: as §1
# [9] = Chemical stability of compound in phosphate buffer assessed as half life at pH 7.33 by HPLC analysis; type: physicochemical; procedure, shortened: as §1
# [10] = Chemical stability of compound in phosphate buffer assessed as half life at pH 7.88 by HPLC analysis; type: physicochemical; procedure, shortened: as §1
# [11] = Metabolic stability in mouse plasma assessed as first order rate constant of disappearance of drug by HPLC analysis; type: ADME, cell-free
# Procedure, shortened: (§2)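 Incubation in mouse plasma extract or brain homogenate at 37 °C; remaining compound measured by HPLC (UV 219 nm). Pseudo-first-order Kdisapp from linear regression of ln peak area against time in minutes; half-life derived from it.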
# Brain [12] = assay: Metabolic stability in mouse brain assessed as first order rate constant of disappearance of drug by HPLC analysis; type: ADME, tissue-based; procedure, shortened: as §2
# [13] = Metabolic stability in mouse plasma assessed as compound half life by HPLC analysis; type: ADME, cell-free; procedure, shortened: as §2
# [14] = Metabolic stability in mouse brain assessed as compound half life by HPLC analysis; type: ADME, tissue-based; procedure, shortened: as §2
# Brain [15] = assay: AUC (0 to t) in Kunming mouse brain […] iv ibuprofen administered as single dose by HPLC analysis; type: ADME, organism-based; details: in vivo
# [16] = AUC (0 to t) in Kunming mouse blood at 48 mmol/g, iv administered as single dose by HPLC analysis; type: ADME, organism-based
# [17] = Mean residence time in Kunming mouse blood at 48 mmol/g, iv administered as single dose by HPLC analysis; type: ADME, organism-based
# [18] = Cmax in Kunming mouse blood at 48 mmol/g, iv administered as single dose by HPLC analysis; type: ADME, organism-based; parameters: dose 48 mmol/g, route intravenous
# [19] = Tmax in Kunming mouse blood at 48 mmol/g, iv administered as single dose by HPLC analysis; type: ADME, organism-based
# Brain [20] = assay: AUC (0 to t) in Kunming mouse brain at 48 mmol/g, iv administered as single dose by HPLC analysis; type: ADME, organism-based; details: in vivo
# [21] = Cmax in Kunming mouse brain at 48 mmol/g, iv administered as single dose by HPLC analysis; type: ADME, organism-based; parameters: dose 48 mmol/g, route intravenous
# [22] = Tmax in Kunming mouse brain at 48 mmol/g, iv administered as single dose by HPLC analysis; type: ADME, organism-based
SMILES,Ratio (Brain [1]),Ratio (Brain [2]),K [3] [×10⁻² /hr],K [4] [×10⁻² /hr],K [5] [×10⁻² /hr],K [6] [×10⁻² /hr],half-life [7] [h],half-life [8] [h],half-life [9] [h],half-life [10] [h],k el [11] [s⁻¹],K (Brain [12]) [×10⁻² /min],half-life [13] [h],half-life [14] [h],AUCt (Brain [15]) [µg·min/g],further results
CC(C)Cc1ccc(C(C)C(=O)OCC(OC(=O)C(C)c2ccc(CC(C)C)cc2)C2OC(=O)C(O)=C2O)cc1 (configuration not stated),3.516,4.965,1.76,3.66,5.58,8.65,39.5,18.9,12.4,8.1,0.000262,2.48,0.737,0.465,6526.7422,–
CC(C)Cc1ccc(C(C)C(=O)OC(CO)C2OC(=O)C(O)=C2O)cc1 (configuration not stated),2.254,4.194,1.61,3.36,4.3,7.15,43,20.6,16.1,9.7,0.000225,4.16,0.857,0.278,4183.3895,–
C/C(=C(\CCOC(=O)C(C)c1ccc(CC(C)C)cc1)SSCc1ccccc1)N(C=O)CC(=O)OCC(OC(=O)C(C)c1ccc(CC(C)C)cc1)C1OC(=O)C(O)=C1O (configuration not stated),4.072,7.461,1.29,2.89,4.27,6.87,53.9,23.9,16.2,10.1,0.000307,5.46,0.463,0.212,7557.692,–
CC(C)Cc1ccc(C(C)C(=O)O)cc1 (configuration not stated) [IBUPROFEN],–,–,–,–,–,–,–,–,–,–,–,–,–,–,–,AUC(0-t) [16]: 56800 ng·h/mL; MRT [17]: 78.9 h; Cmax [18]: 28400 ng/mL; Tmax [19]: 6.67 min; AUCt (Brain [20]): 1856.215 µg·min/g; Cmax [21]: 10700 ng/g; Tmax [22]: 0.417 h
CC(C)Cc1ccc(C(C)C(=O)OCC(O)C2OC(=O)C(O)=C2O)cc1 (configuration not stated),2.03,2.619,1.73,3.76,4.67,8.42,40.1,18.4,14.8,8.2,0.000248,3.46,0.777,0.335,3767.9842,–
